From ChEMBL document CHEMBL3259751, “A rational design strategy of the novel topoisomerase II inhibitors for the synthesis of the 4-O-(2-pyrazinecarboxylic)-4'-demethylepipodophyllotoxin with antitumor activity by diminishing the relaxation reaction of topoisomerase II-DNA decatenation” (Bioorg Med Chem, 2014) come the findings set out here.

The subject of the first data set is HepG2. The experiment in a line: Cytotoxicity against human HepG2 cells after 48 hrs by MTT assay. In kind it is functional, cell-based. The settings on record: HepG2, 48 h. In a few lines: (§1)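 Cells seeded at 3500–13,000 per well. A549, HeLa and HepG2 were grown in DMEM and BGC-823 in RPMI 1640, each with 10% CS plus penicillin/streptomycin, at 37 °C and 5% CO₂. Drug exposure lasted 2 days, followed by MTT readout at A₄₉₂, with untreated controls at 0.6–0.8. IC50 was the concentration cutting absorbance by 50%, interpolated by sigmoidal nonlinear regression. Run in triplicate.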
With `COc1cc([C@@H]2c3cc4c(cc3[C@@H](NC(=O)c3cc(O)c(O)c(O)c3)[C@H]3COC(=O)[C@H]23)OCO4)cc(OC)c1O`, it took 27.4 µM to reach half-maximal inhibition (IC50). In other words, the double-digit micromolar range.
As to `COc1cc([C@@H]2c3cc4c(cc3[C@@H](OC(=O)c3ccc5ccccc5n3)[C@H]3COC(=O)[C@H]23)OCO4)cc(OC)c1O`, the IC50 – broadly, the point on the concentration scale where inhibition reaches its midpoint – stood at 9.18 µM.
On the same count and under the same terms, as for `COc1cc([C@@H]2c3cc4c(cc3[C@@H](OC(=O)c3cn(C5CC5)c5cc(Cl)c(F)cc5c3=O)[C@H]3COC(=O)[C@H]23)OCO4)cc(OC)c1O`, the figure is 16 µM; as for `COc1cc([C@@H]2c3cc4c(cc3[C@@H](NC(=O)c3cnccn3)[C@H]3COC(=O)[C@H]23)OCO4)cc(OC)c1O`, 6.64 µM; as for `COc1cc([C@@H]2c3cc4c(cc3[C@@H](OC(=O)Cn3cnc5c3c(=O)n(C)c(=O)n5C)[C@H]3COC(=O)[C@H]23)OCO4)cc(OC)c1O`, 7.91 µM.

The next data set relates to HeLa. The experiment in a line: Cytotoxicity against human HeLa cells after 48 hrs by MTT assay.
Settings: not given
In kind it is functional, cell-based. A digest of the protocol: as §1
(In general: Formazan colour is commonly taken as a measure of viable cells.)
In the case of `COc1cc([C@@H]2c3cc4c(cc3[C@@H](NC(=O)c3cc(O)c(O)c(O)c3)[C@H]3COC(=O)[C@H]23)OCO4)cc(OC)c1O`, the IC50 was 22.3 µM.
The same measure, in the same setting: as for `COc1cc([C@@H]2c3cc4c(cc3[C@@H](OC(=O)c3ccc5ccccc5n3)[C@H]3COC(=O)[C@H]23)OCO4)cc(OC)c1O`, the figure is 20.5 µM.
Regarding `COc1cc([C@@H]2c3cc4c(cc3[C@@H](OC(=O)c3cn(C5CC5)c5cc(Cl)c(F)cc5c3=O)[C@H]3COC(=O)[C@H]23)OCO4)cc(OC)c1O`, the half-maximal inhibitory concentration (IC50) stood at 0.6 µM.
Take `COc1cc([C@@H]2c3cc4c(cc3[C@@H](NC(=O)c3cnccn3)[C@H]3COC(=O)[C@H]23)OCO4)cc(OC)c1O`: 10.8 µM corresponded to half-maximal inhibition (IC50).
On the same count and under the same terms, as for `COc1cc([C@@H]2c3cc4c(cc3[C@@H](OC(=O)Cn3cnc5c3c(=O)n(C)c(=O)n5C)[C@H]3COC(=O)[C@H]23)OCO4)cc(OC)c1O`, the figure is 0.65 µM.

System in another data set: not listed separately
Kind of data set: Octanol-water partition coefficient, log P of the compound. The data set is classed as physicochemical.
Settings: not given
A digest of the protocol: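 Partitioning between 1-octanol and water. The compound concentration was measured in each phase, and logP was calculated as the log of the 1-octanol concentration over the water concentration. The water concentration was corrected by an index-error factor, Y = 2.555.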
With `COc1cc([C@@H]2c3cc4c(cc3[C@@H](NC(=O)c3cc(O)c(O)c(O)c3)[C@H]3COC(=O)[C@H]23)OCO4)cc(OC)c1O`, the logP (commonly a log measure of how a compound divides between an organic and an aqueous phase) amounted to 0.29.
`COc1cc([C@@H]2c3cc4c(cc3[C@@H](OC(=O)c3ccc5ccccc5n3)[C@H]3COC(=O)[C@H]23)OCO4)cc(OC)c1O` gave a logP of 0.8.
`COc1cc([C@@H]2c3cc4c(cc3[C@@H](OC(=O)c3cn(C5CC5)c5cc(Cl)c(F)cc5c3=O)[C@H]3COC(=O)[C@H]23)OCO4)cc(OC)c1O` showed a logP of 0.69.
Consider `COc1cc([C@@H]2c3cc4c(cc3[C@@H](NC(=O)c3cnccn3)[C@H]3COC(=O)[C@H]23)OCO4)cc(OC)c1O`, for which the logP was 0.43.
Still for that read-out and setting: as for `COc1cc([C@@H]2c3cc4c(cc3[C@@H](OC(=O)Cn3cnc5c3c(=O)n(C)c(=O)n5C)[C@H]3COC(=O)[C@H]23)OCO4)cc(OC)c1O`, the figure is 0.43.

A further data set relates to HepG2. The experiment in a line: Selectivity ratio of etoposide IC50 to compound IC50 for human HepG2 cells. In kind it is functional.
Settings: not given
Regarding `COc1cc([C@@H]2c3cc4c(cc3[C@@H](Sc3nc[nH]n3)[C@H]3COC(=O)[C@H]23)OCO4)cc(OC)c1O`, the “Ratio IC50” value came out at 2.73.

A further data set relates to A549. The experiment in a line: Cytotoxicity against human A549 cells. The data set is classed as functional, cell-based.
Settings: not given
In a few lines:
as §1
`COc1cc([C@@H]2c3cc4c(cc3[C@@H](Sc3nc[nH]n3)[C@H]3COC(=O)[C@H]23)OCO4)cc(OC)c1O` yielded an IC50 of 0.76 µM.

Another data set relates to HepG2. The experiment in a line: Cytotoxicity against human HepG2 cells. The data set is classed as functional, cell-based.
Settings: not given
A digest of the protocol:
as §1
`COc1cc([C@@H]2c3cc4c(cc3[C@@H](Sc3nc[nH]n3)[C@H]3COC(=O)[C@H]23)OCO4)cc(OC)c1O` displayed an IC50 of 0.42 µM.

System in another data set: not listed separately
Kind of data set: Cytotoxicity against human BGC823 cells. The data set is classed as functional, cell-based. The settings on record: BGC-823. In a few lines: as §1
For `COc1cc([C@@H]2c3cc4c(cc3[C@@H](Sc3nc[nH]n3)[C@H]3COC(=O)[C@H]23)OCO4)cc(OC)c1O`, the 50% inhibitory concentration (IC50) was determined as 0.28 µM. This lies in the sub-micromolar range.

System in the next data set: not listed separately
Kind of data set: Cytotoxicity against human HL-7702 cells after 48 hrs by MTT assay relative to etoposide. In kind it is functional, L02.
Settings: not given
Molecule `COc1cc([C@@H]2c3cc4c(cc3[C@@H](OC(=O)c3cn(C5CC5)c5cc(Cl)c(F)cc5c3=O)[C@H]3COC(=O)[C@H]23)OCO4)cc(OC)c1O` yielded an Activity of 70%.
`COc1cc([C@@H]2c3cc4c(cc3[C@@H](NC(=O)c3cnccn3)[C@H]3COC(=O)[C@H]23)OCO4)cc(OC)c1O` had an Activity of 117%.
Regarding `COc1cc([C@@H]2c3cc4c(cc3[C@@H](OC(=O)Cn3cnc5c3c(=O)n(C)c(=O)n5C)[C@H]3COC(=O)[C@H]23)OCO4)cc(OC)c1O`, the Activity is recorded as 54%.

The subject of another data set is A549. Kind of data set: Cytotoxicity against human A549 cells after 48 hrs by MTT assay. The data set is classed as functional, cell-based. The settings on record: A549, 48 h. In a few lines:
as §1
In turn, `COc1cc([C@@H]2c3cc4c(cc3[C@@H](NC(=O)c3cc(O)c(O)c(O)c3)[C@H]3COC(=O)[C@H]23)OCO4)cc(OC)c1O` had an IC50 of 33.5 µM.
The same measure, in the same setting: the figure for `COc1cc([C@@H]2c3cc4c(cc3[C@@H](OC(=O)c3ccc5ccccc5n3)[C@H]3COC(=O)[C@H]23)OCO4)cc(OC)c1O` is 19.2 µM; for `COc1cc([C@@H]2c3cc4c(cc3[C@@H](OC(=O)c3cn(C5CC5)c5cc(Cl)c(F)cc5c3=O)[C@H]3COC(=O)[C@H]23)OCO4)cc(OC)c1O` it is 10.1 µM; for `COc1cc([C@@H]2c3cc4c(cc3[C@@H](NC(=O)c3cnccn3)[C@H]3COC(=O)[C@H]23)OCO4)cc(OC)c1O` it is 16.5 µM.
Still for that read-out and setting: as for `COc1cc([C@@H]2c3cc4c(cc3[C@@H](OC(=O)Cn3cnc5c3c(=O)n(C)c(=O)n5C)[C@H]3COC(=O)[C@H]23)OCO4)cc(OC)c1O`, the figure is 6.91 µM.

System in a further data set: not listed separately
Kind of data set: Cytotoxicity against human HL-7702 cells after 48 hrs by MTT assay. The data set is classed as cell-based, L02. The settings on record: Homo sapiens, L02, 48 h.
With `COc1cc([C@@H]2c3cc4c(cc3[C@@H](NC(=O)c3cc(O)c(O)c(O)c3)[C@H]3COC(=O)[C@H]23)OCO4)cc(OC)c1O`, half-maximal inhibition (IC50) required 14.8 µM.
`COc1cc([C@@H]2c3cc4c(cc3[C@@H](OC(=O)c3ccc5ccccc5n3)[C@H]3COC(=O)[C@H]23)OCO4)cc(OC)c1O` yielded an IC50 of 20.1 µM.
On the same count and under the same terms, the figure for `COc1cc([C@@H]2c3cc4c(cc3[C@@H](OC(=O)c3cn(C5CC5)c5cc(Cl)c(F)cc5c3=O)[C@H]3COC(=O)[C@H]23)OCO4)cc(OC)c1O` is 41.8 µM; for `COc1cc([C@@H]2c3cc4c(cc3[C@@H](NC(=O)c3cnccn3)[C@H]3COC(=O)[C@H]23)OCO4)cc(OC)c1O` it is 53.6 µM.
On the same count and under the same terms, the figure for `COc1cc([C@@H]2c3cc4c(cc3[C@@H](OC(=O)Cn3cnc5c3c(=O)n(C)c(=O)n5C)[C@H]3COC(=O)[C@H]23)OCO4)cc(OC)c1O` is 38 µM.

Still in this data set, the particulars now being: human, l02, 48 h.
On to `COc1cc([C@@H]2c3cc4c(cc3[C@@H](NC(=O)c3cc(O)c(O)c(O)c3)[C@H]3COC(=O)[C@H]23)OCO4)cc(OC)c1O`, for which the Activity result is listed as “Dose-dependent effect”.
Turning to `COc1cc([C@@H]2c3cc4c(cc3[C@@H](OC(=O)c3ccc5ccccc5n3)[C@H]3COC(=O)[C@H]23)OCO4)cc(OC)c1O`, the Activity entry is given as “Dose-dependent effect”.
Same read-out and setting: the entry for `COc1cc([C@@H]2c3cc4c(cc3[C@@H](OC(=O)c3cn(C5CC5)c5cc(Cl)c(F)cc5c3=O)[C@H]3COC(=O)[C@H]23)OCO4)cc(OC)c1O` is “Dose-dependent effect”.
`COc1cc([C@@H]2c3cc4c(cc3[C@@H](NC(=O)c3cnccn3)[C@H]3COC(=O)[C@H]23)OCO4)cc(OC)c1O`: the Activity result was “Dose-dependent effect”.
For `COc1cc([C@@H]2c3cc4c(cc3[C@@H](OC(=O)Cn3cnc5c3c(=O)n(C)c(=O)n5C)[C@H]3COC(=O)[C@H]23)OCO4)cc(OC)c1O`, the Activity entry is listed as “Dose-dependent effect”.

The test system of a further data set is A549. Kind of data set: Selectivity ratio of etoposide IC50 to compound IC50 for human A549 cells.
Settings: not given
In kind it is functional.
Turning to `COc1cc([C@@H]2c3cc4c(cc3[C@@H](Sc3nc[nH]n3)[C@H]3COC(=O)[C@H]23)OCO4)cc(OC)c1O`, the “Ratio IC50” value stood at 221.

The test system of another data set is BGC-823. Kind of data set: Selectivity ratio of etoposide IC50 to compound IC50 for human BGC823 cells. The data set is classed as functional.
Settings: not given
Take `COc1cc([C@@H]2c3cc4c(cc3[C@@H](Sc3nc[nH]n3)[C@H]3COC(=O)[C@H]23)OCO4)cc(OC)c1O`: the “Ratio IC50” value is given as 91.

System in a further data set: not listed separately
Kind of data set: Cytotoxicity against human BGC823 cells after 48 hrs by MTT assay. The data set is classed as functional, cell-based. As to conditions: BGC-823, 48 h. In a few lines: as §1
Take `COc1cc([C@@H]2c3cc4c(cc3[C@@H](NC(=O)c3cc(O)c(O)c(O)c3)[C@H]3COC(=O)[C@H]23)OCO4)cc(OC)c1O`: half-maximal inhibition (IC50) required 24.2 µM.
Same read-out and setting: the figure for `COc1cc([C@@H]2c3cc4c(cc3[C@@H](OC(=O)c3ccc5ccccc5n3)[C@H]3COC(=O)[C@H]23)OCO4)cc(OC)c1O` is 28.8 µM; for `COc1cc([C@@H]2c3cc4c(cc3[C@@H](OC(=O)c3cn(C5CC5)c5cc(Cl)c(F)cc5c3=O)[C@H]3COC(=O)[C@H]23)OCO4)cc(OC)c1O` it is 17.4 µM; for `COc1cc([C@@H]2c3cc4c(cc3[C@@H](NC(=O)c3cnccn3)[C@H]3COC(=O)[C@H]23)OCO4)cc(OC)c1O` it is 14.4 µM.
`COc1cc([C@@H]2c3cc4c(cc3[C@@H](OC(=O)Cn3cnc5c3c(=O)n(C)c(=O)n5C)[C@H]3COC(=O)[C@H]23)OCO4)cc(OC)c1O` displayed an IC50 of 2 µM.
